Results from ChEMBL document CHEMBL2062469, “1-(2-Mercaptobenzenesulfonyl)-3-hydroxyguanidines--novel potent antiproliferatives, synthesis and in vitro biological activity” (2012).

Columns and labels:
Type in all cases: functional
SK-MEL-2 = assay: Cytostatic activity against human SK-MEL-2 cells
Outline: (§1)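 NCI-60 human tumor cell line screen run by the US National Cancer Institute under the NIH Developmental Therapeutics Program protocol. A single-dose prescreen at 10 µM came first. Selected compounds then went into the 5-dose assay. Cytostatic activity is reported as GI50 (µM).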

M14 = assay: Cytostatic activity against human M14 cells; outline: as §1
K562 = assay: Cytostatic activity against human K562 cells; outline: as §1
NCI-H322M = assay: Cytostatic activity against human NCI-H322M cells; outline: as §1
PC-3 = assay: Cytostatic activity against human PC3 cells; outline: as §1
OVCAR-5 = assay: Cytostatic activity against human OVCAR5 cells; outline: as §1
HCT-15 = assay: Cytostatic activity against human HCT15 cells; outline: as §1
HCC 2998 = assay: Cytostatic activity against human HCC2998 cells; outline: as §1
MCF7 = assay: Cytostatic activity against human MCF7 cells; outline: as §1
SW-620 = assay: Cytostatic activity against human SW620 cells
Outline: (§2)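 Human tumour cell lines from the NCI-60 panel, tested at the US National Cancer Institute under the NIH Developmental Therapeutics Program protocol. A single-dose prescreen at 10 µM came first. Selected compounds then went to a 5-dose assay, which gave GI50 and TGI values in µM.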

SNB-19 = assay: Cytostatic activity against human SNB19 cells; outline: as §1
SK-MEL-5 = assay: Cytostatic activity against human SK-MEL-5 cells; outline: as §1
OVCAR-3 = assay: Cytostatic activity against human OVCAR3 cells; outline: as §1
OVCAR-8 = assay: Cytostatic activity against human OVCAR8 cells; outline: as §1
NCI/ADR-RES = assay: Cytostatic activity against human NCI-ADR-RES cells; outline: as §1
T47D = assay: Cytostatic activity against human T47D cells; outline: as §2
SNB-75 = assay: Cytostatic activity against human SNB75 cells; outline: as §2
UO-31 = assay: Cytostatic activity against human UO31 cells; outline: as §2
IGROV-1 = assay: Cytostatic activity against human IGROV1 cells; outline: as §1
MOLT-4 = assay: Cytostatic activity against human MOLT4 cells; outline: as §1
DU-145 = assay: Cytostatic activity against human DU145 cells; outline: as §1
ACHN = assay: Cytostatic activity against human ACHN cells; outline: as §1
EKVX = assay: Cytostatic activity against human EKVX cells; outline: as §1
SF-295 = assay: Cytostatic activity against human SF295 cells; outline: as §1
HOP-62 = assay: Cytostatic activity against human HOP62 cells; outline: as §1
UACC-257 = assay: Cytostatic activity against human UACC257 cells; outline: as §2
Hs-578T = assay: Cytostatic activity against human Hs 578T cells; outline: as §1
Malme-3M = assay: Cytostatic activity against human MALME-3M cells; outline: as §1
MDA-MB-231 = assay: Cytostatic activity against human MDA-MB-231/ATCC cells; outline: as §1
CCRF-CEM = assay: Cytostatic activity against human CCRF-CEM cells; outline: as §1
HCT-116 = assay: Cytostatic activity against human HCT116 cells; outline: as §1
SF-539 = assay: Cytostatic activity against human SF539 cells; outline: as §1
SK-MEL-28 = assay: Cytostatic activity against human SK-MEL-28 cells; outline: as §1
[1] = Cytostatic activity against human […] cells; outline: as §1
786-0 = assay: Cytostatic activity against human 786-0 cells; outline: as §1
SR = assay: Cytostatic activity against human SR cells; outline: as §2
KM12 = assay: Cytostatic activity against human KM12 cells; outline: as §1
HT-29 = assay: Cytostatic activity against human HT-29 cells; outline: as §1
HOP-92 = assay: Cytostatic activity against human HOP92 cells; outline: as §1
SF-268 = assay: Cytostatic activity against human SF268 cells; outline: as §1
MDA-MB-435 = assay: Cytostatic activity against human MDA-MB-435 cells; outline: as §1
UACC-62 = assay: Cytostatic activity against human UACC62 cells; outline: as §2
A498 = assay: Cytostatic activity against human A498 cells; outline: as §1
LOX IMVI = assay: Cytostatic activity against human LOXIMVI cells; outline: as §1
SK-OV-3 = assay: Cytostatic activity against human SKOV3 cells; outline: as §1
RXF 393 = assay: Cytostatic activity against human RXF393 cells; outline: as §1
OVCAR-4 = assay: Cytostatic activity against human OVCAR4 cells; outline: as §1
U-251 = assay: Cytostatic activity against human U251 cells; outline: as §2
BT-549 = assay: Cytostatic activity against human BT549 cells; outline: as §1
CAKI-1 = assay: Cytostatic activity against human Caki1 cells; outline: as §1
NCI-H226 = assay: Cytostatic activity against human NCI-H226 cells; outline: as §1
MDA-MB-468 = assay: Cytostatic activity against human MDA-MB-468 cells; outline: as §1
COLO 205 = assay: Cytostatic activity against human COLO205 cells; outline: as §1
SN12C = assay: Cytostatic activity against human SN12C cells; outline: as §1
NCI-H23 = assay: Cytostatic activity against human NCI-H23 cells; outline: as §1
NCI-H522 = assay: Cytostatic activity against human NCI-H522 cells; outline: as §1
NCI-H460 = assay: Cytostatic activity against human NCI-H460 cells; outline: as §1

## N=C(NO)NS(=O)(=O)c1cc(-c2nnc(-c3ccccc3)s2)c(Cl)cc1SCc1ccc2c(c1)OCO2
SK-MEL-2
  GI50: 2010 nM
  TGI: 3750 nM
M14
  GI50: 1740 nM
  TGI: 3470 nM
K562
  GI50: 1530 nM
  TGI: 3940 nM
NCI-H322M
  GI50: 1580 nM
  TGI: 4280 nM
PC-3
  GI50: 1850 nM
  TGI: 4130 nM
OVCAR-5
  GI50: 2060 nM
  TGI: 4360 nM
HCT-15
  GI50: 2020 nM
  TGI: 4340 nM
HCC 2998
  GI50: 1850 nM
  TGI: 3590 nM
MCF7
  GI50: 1360 nM
  TGI: 3010 nM
SW-620
  GI50: 1460 nM
  TGI: 2860 nM
SNB-19
  GI50: 1770 nM
  TGI: 3830 nM
SK-MEL-5
  GI50: 1520 nM
  TGI: 2840 nM
OVCAR-3
  GI50: 1700 nM
  TGI: 3080 nM
OVCAR-8
  GI50: 1770 nM
  TGI: 3740 nM
NCI/ADR-RES
  GI50: 3680 nM
T47D
  GI50: 1690 nM
  TGI: 4150 nM
SNB-75
  GI50: 1070 nM
  TGI: 2340 nM
UO-31
  GI50: 1280 nM
  TGI: 3540 nM
IGROV-1
  GI50: 1680 nM
  TGI: 3950 nM
MOLT-4
  GI50: 1140 nM
  TGI: 3080 nM
DU-145
  GI50: 1670 nM
  TGI: 3110 nM
ACHN
  GI50: 1700 nM
  TGI: 3150 nM
EKVX
  GI50: 1650 nM
  TGI: 2990 nM
SF-295
  GI50: 1630 nM
  TGI: 3550 nM
HOP-62
  GI50: 1930 nM
  TGI: 3710 nM
UACC-257
  GI50: 1670 nM
  TGI: 3230 nM
Hs-578T
  GI50: 2410 nM
  TGI: 6610 nM
Malme-3M
  GI50: 1710 nM
  TGI: 3600 nM
MDA-MB-231
  GI50: 1680 nM
  TGI: 3370 nM
CCRF-CEM
  GI50: 1040 nM
  TGI: 3660 nM
HCT-116
  GI50: 1520 nM
  TGI: 3310 nM
SF-539
  GI50: 2150 nM
  TGI: 4100 nM
SK-MEL-28
  GI50: 1680 nM
  TGI: 3500 nM
[1]
  GI50: 1760 nM
  TGI: 4520 nM
786-0
  GI50: 2270 nM
SR
  GI50: 880 nM
  TGI: 4100 nM
KM12
  GI50: 1640 nM
  TGI: 3030 nM
HT-29
  GI50: 1850 nM
  TGI: 3430 nM
HOP-92
  GI50: 1820 nM
  TGI: 5100 nM
SF-268
  GI50: 1610 nM
  TGI: 3320 nM
MDA-MB-435
  GI50: 1380 nM
  TGI: 2770 nM
UACC-62
  GI50: 1700 nM
  TGI: 3530 nM
A498
  GI50: 1980 nM
  TGI: 5520 nM
LOX IMVI
  GI50: 1730 nM
SK-OV-3
  GI50: 1810 nM
  TGI: 3340 nM
RXF 393
  GI50: 1680 nM
  TGI: 3530 nM
OVCAR-4
  GI50: 1710 nM
  TGI: 4980 nM
U-251
  GI50: 1400 nM
  TGI: 2850 nM
BT-549
  GI50: 1960 nM
  TGI: 4000 nM
CAKI-1
  GI50: 2030 nM
  TGI: 4420 nM
NCI-H226
  GI50: 2010 nM
  TGI: 4020 nM
MDA-MB-468
  GI50: 1530 nM
  TGI: 2930 nM
COLO 205
  GI50: 1750 nM
  TGI: 3280 nM
SN12C
  GI50: 1620 nM
  TGI: 3450 nM
NCI-H23
  GI50: 1770 nM
  TGI: 3850 nM
NCI-H522
  GI50: 240 nM
  TGI: 800 nM
NCI-H460
  GI50: 1790 nM
  TGI: 3560 nM
